Experimental findings from PubChem BioAssay AID743338 (The Scripps Research Institute Molecular Screening Center, 2014) are described below.

SMILES strings stand for the structures. Calls of active or inactive are those of the source.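 Rule for the calls: active = IC50 at or below 10 µM; inactive = IC50 above 10 µM.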

Disintegrin and metalloproteinase domain-containing protein 10 (Homo sapiens), sequence (O14672 214-748 limits assumed): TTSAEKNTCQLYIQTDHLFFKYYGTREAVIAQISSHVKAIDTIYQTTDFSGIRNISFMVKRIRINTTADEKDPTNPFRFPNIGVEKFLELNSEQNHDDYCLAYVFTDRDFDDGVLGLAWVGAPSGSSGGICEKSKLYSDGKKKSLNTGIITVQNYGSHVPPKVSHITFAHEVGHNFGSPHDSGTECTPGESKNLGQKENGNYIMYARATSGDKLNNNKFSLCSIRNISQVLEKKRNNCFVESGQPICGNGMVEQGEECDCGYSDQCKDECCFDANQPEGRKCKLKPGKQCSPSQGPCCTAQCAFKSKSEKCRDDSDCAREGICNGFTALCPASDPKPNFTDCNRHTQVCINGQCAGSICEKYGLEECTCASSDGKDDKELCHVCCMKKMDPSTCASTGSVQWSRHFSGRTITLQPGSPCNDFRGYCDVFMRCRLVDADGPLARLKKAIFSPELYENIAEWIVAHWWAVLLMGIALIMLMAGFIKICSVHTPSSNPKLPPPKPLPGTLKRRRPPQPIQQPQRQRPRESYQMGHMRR

The target in this assay is Disintegrin and metalloproteinase domain-containing protein 10 (Homo sapiens) (UniProt O14672). In words: ADAM10 protease inhibitors, potency curves – biochemical, QFRET peptide, fluorescence, ADAM10 exosite inhibitor project, late-stage follow-up (AID 743338). The settings on record: recombinant ADAM10, QFRET peptide cleavage. Summed up:
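System – recombinant human ADAM10 enzyme · Compound dosing – 10-point threefold dilution series, top dose 69.5 µM · Medium – HEPES 50 mM buffer, pH 7.5, with 0.01% Brij · Also added – DM2 quenched peptide substrate · Benchmarks – 1 µM marimastat high, DMSO low · Timing – 30 min preincubation at 25 °C, 3 h reaction · Replication – triplicate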
As usually defined, the IC50 is the concentration at which inhibition is half-maximal. Turning to `O=C(Nc1ccc(OCC(F)(F)C(F)(F)F)c(C(F)(F)F)c1)c1ccc(F)cc1`, the IC50 is > 69.5 µM (inactive).

Consider `Oc1cc2c(cc1C(c1ccc(Cl)c(Cl)c1)N1CCCC1)OCO2` (stereo not drawn), for which the IC50 was 4.87 µM.

As for `Cc1ccc(OCC(O)Cn2c3ccccc3c3ccccc32)cc1` (stereo not drawn), the IC50 was > 69.5 µM (inactive).

`CS(=O)(=O)N(CC(=O)Nc1ccccc1Sc1ccccc1)c1cccc(Br)c1`: the IC50 is > 69.5 µM (inactive).

For `COc1cccc(C(=O)NNC(=O)C(=O)Nc2ccc(C)c(Cl)c2)c1`, the IC50 is 6.5 µM.

As to `C=C(C)COc1ccc(-c2n[nH]c(C)c2Oc2ccccc2OC)c(O)c1`, the IC50 result was “inactive”.

With `CCCCN(Cc1ccccc1)S(=O)(=O)c1cc(Br)cc2c1N(C(C)=O)C(C)C2` (stereo not drawn), the IC50 was > 69.5 µM (inactive).

For `Cc1ccc(S(=O)(=O)Nc2ccc(Cl)cc2)cc1NC(=O)c1cc2c(s1)CCCC2`, the IC50 is > 69.5 µM (inactive).

`O=C1NC(=O)C(Cc2ccc(Cl)cc2)(c2ccccc2)N1` (stereo not drawn): the IC50 result is “inactive”.

As for `Cc1csc(-c2cnn(-c3ccccc3)c2NC(=O)c2ccc(C(F)(F)F)cc2)n1`, the IC50 is > 69.5 µM (inactive).

`COc1ccc2nc(SCC(=O)Nc3ccc(S(=O)(=O)N4CCCC4)cc3)c(C#N)cc2c1`: the IC50 was > 69.5 µM (inactive).

Turning to `O=C(Nc1ccc(OCC(F)(F)C(F)(F)F)c(C(F)(F)F)c1)c1ccc(Br)cc1`, the IC50 was > 69.5 µM (inactive).

On to `O=C(CN(Cc1cccs1)S(=O)(=O)c1ccc(S(=O)(=O)NC2CCCCC2)cc1)Nc1ccccc1`, for which the IC50 is > 69.5 µM (inactive).

As to `COc1ccccc1NS(=O)(=O)c1cccc(NC(=O)Nc2ccc(Cl)cc2)c1`, the IC50 was > 69.5 µM (inactive).

For the compound `C=C(C)COc1ccc(-c2[nH]ncc2Oc2ccc(OC)cc2)c(O)c1`, the IC50 entry is “inactive”.

Turning to `C=C(C)COc1ccc(-c2[nH]ncc2Oc2cccc(OC)c2)c(O)c1`, the IC50 result was “inactive”.

In the case of `O=S(=O)(NCC(Nc1ccc(Cl)cc1)c1ccccc1)c1ccc(Cl)cc1` (stereo not drawn), the IC50 is > 69.5 µM (inactive).

As to `O=C(Nc1ccc(OCC(F)(F)C(F)F)c(C(F)(F)F)c1)c1ccc(Cl)cc1`, the IC50 was > 69.5 µM (inactive).

`Cc1ccc(CC2(c3ccccc3)NC(=O)NC2=O)cc1` (stereo not drawn): the IC50 was > 69.5 µM (inactive).

Consider `CCOc1ccc(NC(=O)CC2SC(=O)N(c3ccccc3)C2=O)cc1` (stereo not drawn), for which the IC50 was > 69.5 µM (inactive).

On to `O=S(=O)(NCC(Nc1ccc(Cl)cc1)c1ccccc1)c1ccccc1` (stereo not drawn), for which the IC50 is > 69.5 µM (inactive).

`COc1ccc(-c2ccc(-c3noc(-c4cccc(OC)c4)n3)c(OC)n2)cc1`: the IC50 is > 69.5 µM (inactive).

As to `O=C(O)CCC(=O)c1c[nH]c2ccccc12`, the IC50 was > 69.5 µM (inactive).
